Experimental data from ChEMBL document CHEMBL2146441, “2,6-Disubstituted imidazo[2,1-b][1,3,4]thiadiazoles: search for anticancer agents” (2012).

Experiments:
Format in all cases: functional
SF-295 = experiment: Cytotoxicity against human SF295 cells assessed as cell growth at 10^-5 M after 48 hrs by SRB assay; conditions: SF-295, 48 h, read-out: Activity
SF-268 [1] = experiment: Growth inhibition of human SF268 cells after 48 hrs by SRB assay; conditions: SF-268, 48 h
Method in brief: (§1)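 Adherent NCI-60 lines grown in RPMI 1640 with 5% FBS, seeded at 5000–40,000 cells/well, and preincubated 24 h at 37 °C, 5% CO2. Compound, stocked in DMSO, given either once at 10^-5 M or at five 10-fold dilutions for 48 h. Cells fixed with cold TCA (final 10%), stained with 0.4% SRB, and read at 515 nm. GI50 taken as 50% reduction in net protein increase versus time-zero and control plates.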

SNB-75 = experiment: Growth inhibition of human SNB75 cells after 48 hrs by SRB assay; conditions: SNB-75, 48 h; method in brief: as §1
U-251 [2] = experiment: Growth inhibition of human U251 cells after 48 hrs by SRB assay; conditions: U-251, 48 h; method in brief: as §1
Malme-3M [3] = experiment: Growth inhibition of human MALME-3M cells after 48 hrs by SRB assay; conditions: for CC50: read-out: LC50 (the source's name); method in brief: as §1
MCF7 = experiment: Growth inhibition of human MCF7 cells after 48 hrs by SRB assay; conditions: MCF7, 48 h; method in brief: as §1
SR = experiment: Cytotoxicity against human SR cells assessed as cell growth at 10^-7 M after 48 hrs by SRB assay; conditions: read-out: Activity
U-251 [4] = experiment: Cytotoxicity against human U251 cells assessed as cell growth at 10^-7 M after 48 hrs by SRB assay; conditions: U-251, 48 h, read-out: Activity
LOX IMVI [5] = experiment: Cytotoxicity against human LOXIMVI cells assessed as cell growth at 10^-4 M after 48 hrs by SRB assay; conditions: read-out: Activity
CAKI-1 = experiment: Cytotoxicity against human Caki1 cells assessed as cell growth at 10^-4 M after 48 hrs by SRB assay; conditions: CAKI-1, 48 h, read-out: Activity
Method in brief: (§2)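 NCI-60 screen: lines kept in RPMI 1640 with 5% FBS, seeded at 5000–40,000 cells/well by doubling time, preincubated 24 h at 37 °C in 5% CO2. Time-zero plates TCA-fixed at drug addition. DMSO stocks diluted in medium, 48 h exposure. Fixation in cold TCA (final 10% adherent, 16% suspension), 0.4% SRB stain, solubilised in 10 mM Tris base, A515. Percent growth computed against control and time-zero.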

UO-31 = experiment: Cytotoxicity against human UO31 cells assessed as cell growth at 10^-7 M after 48 hrs by SRB assay; conditions: UO-31, 48 h, read-out: Activity
NCI-H460 = experiment: Cytotoxicity against human NCI-H460 cells assessed as cell growth at 10^-8 M after 48 hrs by SRB assay; conditions: NCI-H460, 48 h, read-out: Activity
HT-29 = experiment: Cytotoxicity against human HT-29 cells assessed as cell growth at 10^-8 M after 48 hrs by SRB assay; conditions: HT-29, 48 h, read-out: Activity
Method in brief: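 NCI-60 five-dose screen. Cells were grown in RPMI 1640 with 5% FBS and seeded at 5000–40,000 cells/well according to doubling time. They were pre-incubated 24 h at 37 °C in 5% CO₂, and time-zero (Tz) plates were TCA-fixed at drug addition. Five 10-fold dilutions of DMSO stock were applied for 48 h. Read-out was SRB staining, 515 nm absorbance, with percent growth calculated versus Tz and untreated control.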

SF-268 [6] = experiment: Cytotoxicity against human SF268 cells assessed as cell growth at 10^-8 M after 48 hrs by SRB assay; conditions: SF-268, 48 h, read-out: Activity
SK-MEL-2 [7] = experiment: Cytotoxicity against human SK-MEL-2 cells assessed as cell growth at 10^-8 M after 48 hrs by SRB assay; conditions: SK-MEL-2, 48 h, read-out: Activity
A498 = experiment: Cytotoxicity against human A498 cells assessed as cell growth at 10^-8 M after 48 hrs by SRB assay; conditions: A498, 48 h, read-out: Activity; method in brief: as §2
DU-145 = experiment: Cytotoxicity against human DU145 cells assessed as cell growth at 10^-8 M after 48 hrs by SRB assay; conditions: DU-145, 48 h, read-out: Activity; method in brief: as §2
MDA-MB-231 = experiment: Cytotoxicity against human MDA-MB-231 cells assessed as cell growth at 10^-8 M after 48 hrs by SRB assay; conditions: MDA-MB-231, 48 h, read-out: Activity
CCRF-CEM = experiment: Cytotoxicity against human CCRF-CEM cells assessed as cell growth at 10^-6 M after 48 hrs by SRB assay; conditions: read-out: Activity; method in brief: as §2
LOX IMVI [8] = experiment: Cytotoxicity against human LOXIMVI cells assessed as cell growth at 10^-6 M after 48 hrs by SRB assay; conditions: read-out: Activity
Malme-3M [9] = experiment: Cytotoxicity against human MALME-3M cells assessed as cell growth at 10^-6 M after 48 hrs by SRB assay; conditions: read-out: Activity
SK-MEL-2 [10] = experiment: Cytotoxicity against human SK-MEL-2 cells assessed as cell growth at 10^-6 M after 48 hrs by SRB assay; conditions: SK-MEL-2, 48 h, read-out: Activity
786-0 = experiment: Cytotoxicity against human 786-0 cells assessed as cell growth at 10^-6 M after 48 hrs by SRB assay; conditions: 786-0, 48 h, read-out: Activity; method in brief: as §2
MOLT-4 = experiment: Growth inhibition of human MOLT4 cells after 48 hrs by SRB assay; conditions: MOLT-4, 48 h
Method in brief: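 Leukemia suspension lines grown in RPMI 1640 with 5% FBS, seeded at 5000–40,000 cells/well, and preincubated 24 h at 37 °C, 5% CO2. Compound, stocked in DMSO, given either once at 10^-5 M or at five 10-fold dilutions for 48 h. Settled cells fixed with 80% TCA (final 16%), stained with SRB, and read at 515 nm. GI50 calculated against time-zero and control growth.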

COLO = experiment: Growth inhibition of human COLO […] cells after 48 hrs by SRB assay
Method in brief: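 Same 48 h NCI-60 five-dose SRB protocol. Adherent lines were fixed with cold TCA at 10% final; suspension lines such as CCRF-CEM were fixed with 16% final TCA. Stain was 0.4% SRB in 1% acetic acid for 10 min, solubilized in 10 mM Tris base and read at 515 nm. GI50 came from log concentration–growth curves, solving [(Ti−Tz)/(C−Tz)]×100 = 50.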

MDA-MB-468 = experiment: Cytotoxicity against human MDA-MB-468 cells assessed as cell growth at 10^-6 M after 48 hrs by SRB assay; conditions: MDA-MB-468, 48 h, read-out: Activity

In the case of COc1ccc(-c2nn3cc(-c4ccc(O)cc4O)nc3s2)cc1, the growth at 10 µM (SF-295) is reported as 3%, the GI50 (SF-268 [1]) is reported as 2.42 µM and the LC50 (SF-268 [1]) is reported as over 100 µM. It also gave a TGI (SF-268 [1]) of 41.1 µM, a GI50 (SNB-75) of 0.331 µM and a TGI (SNB-75) of 2.17 µM. For the same compound, the GI50 (U-251 [2]) was 1.7 µM, the LC50 (U-251 [2]) was over 100 µM and the TGI (U-251 [2]) was 4.48 µM. It also gave a GI50 (Malme-3M [3]) of 1.32 µM, a TGI (Malme-3M [3]) of 4.7 µM and a CC50 (Malme-3M [3]) of over 100 µM. For the same compound, the GI50 (MCF7) was 1.98 µM, the LC50 (50% cell kill) (MCF7) was over 100 µM and the TGI (MCF7) was 21.6 µM. For the same compound, the growth at 0.1 µM (SR) was 85%, the growth at 0.1 µM (U-251 [4]) was 92% and the growth at 100 µM (LOX IMVI [5]) was -4%. The growth at 100 µM (CAKI-1) was -9%, the growth at 0.1 µM (UO-31) was 83% and the growth at 0.01 µM (NCI-H460) was 101%. For the same compound, the growth at 0.01 µM (HT-29) was 98%, the growth at 0.01 µM (SF-268 [6]) was 97% and the growth at 0.01 µM (SK-MEL-2 [7]) was 93%. The growth at 0.01 µM (A498) was 82%, the growth at 0.01 µM (DU-145) was 106% and the growth at 0.01 µM (MDA-MB-231) was 99%. For the same compound, the growth at 1 µM (CCRF-CEM) was 74%, the growth at 1 µM (LOX IMVI [8]) was 82% and the growth at 1 µM (Malme-3M [9]) was 61%. For the same compound, the growth at 1 µM (SK-MEL-2 [10]) was 85%, the growth at 1 µM (786-0) was 90% and the GI50 (MOLT-4) was 3.04 µM. For the same compound, the LC50 (MOLT-4) was over 100 µM, the TGI (MOLT-4) was 29.8 µM and the GI50 (COLO) was 5.82 µM. For the same compound, the LC50 (COLO) was over 100 µM, the TGI (COLO) was 36.8 µM and the growth at 1 µM (MDA-MB-468) was 59%.
Work on COc1ccc(-c2nn3cc(-c4cccc(N)c4)nc3s2)cc1 yielded a growth at 10 µM (SF-295) of 24%, a GI50 (SF-268 [1]) of 4.13 µM and an LC50 (SF-268 [1]) of over 100 µM. For the same compound, the TGI (SF-268 [1]) was 27.2 µM, the GI50 (SNB-75) was 1.07 µM and the TGI (SNB-75) was 4.87 µM. For the same compound, the CC50 (SNB-75; read-out: LC50 (the source's name)) was over 100 µM, the GI50 (U-251 [2]) was 7.65 µM and the LC50 (U-251 [2]) was over 100 µM. The TGI (U-251 [2]) was 52.1 µM, the GI50 (Malme-3M [3]) was 1.74 µM and the TGI (Malme-3M [3]) was 6.5 µM. For the same compound, the CC50 (Malme-3M [3]) was 47.3 µM, the GI50 (MCF7) was 2.2 µM and the LC50 (50% cell kill) (MCF7) was over 100 µM. The TGI (MCF7) was 20.3 µM, the growth at 0.1 µM (SR) was 102% and the growth at 0.1 µM (U-251 [4]) was 106%. It also gave a growth at 100 µM (LOX IMVI [5]) of -29%, a growth at 100 µM (CAKI-1) of -39% and a growth at 0.1 µM (UO-31) of 81%. The growth at 0.01 µM (NCI-H460) was 100%, the growth at 0.01 µM (HT-29) was 100% and the growth at 0.01 µM (SF-268 [6]) was 100%. The growth at 0.01 µM (SK-MEL-2 [7]) was 93%, the growth at 0.01 µM (A498) was 87% and the growth at 0.01 µM (DU-145) was 101%. The growth at 0.01 µM (MDA-MB-231) was 85%, the growth at 1 µM (CCRF-CEM) was 63% and the growth at 1 µM (LOX IMVI [8]) was 77%. It also gave a growth at 1 µM (Malme-3M [9]) of 71%, a growth at 1 µM (SK-MEL-2 [10]) of 79% and a growth at 1 µM (786-0) of 104%. It also gave a GI50 (MOLT-4) of 3 µM, an LC50 (MOLT-4) of over 100 µM and a TGI (MOLT-4) of over 100 µM. The GI50 (COLO) was 7.08 µM, the LC50 (COLO) was 86 µM and the TGI (COLO) was 26.7 µM. The growth at 1 µM (MDA-MB-468) was 68%.
